ChEMBL document CHEMBL4371095, “Triazole-Based Inhibitors of the Wnt/β-Catenin Signaling Pathway Improve Glucose and Lipid Metabolisms in Diet-Induced Obese Mice” (J Med Chem, 2019)
The source made the active and inactive calls. The calls are words filed in the database; no cut-off is given here.

Columns and labels:
Mus musculus [1] = assay: Decrease in hepatic ACOT4 mRNA level in high fat diet fed C57BL/6J mouse at 40 mg/kg, ip administered every 2 days for 11 weeks by qPCR analysis; type: functional, organism-based
Procedure, shortened: (§1)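 Male mice, 8 weeks old, fed a 45% kcal fat diet for 6 weeks, then dosed i.p. every 2 days in corn oil vehicle for 11 weeks. Liver mRNA of the indicated genes was quantified at sacrifice; mean ± SEM, n = 5 per group.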

[2] = Inhibition of Wnt3a activated Wnt/beta-catenin signaling (unknown origin) expressed in HEK293 cells harboring TCF/LEF-responsive luciferase preincubated with cells followed by Wnt3a addition and measured after 24 hrs by luciferase reporter gene assay; type: cell-based; conditions: Homo sapiens
Procedure, shortened: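 HEK293 cells stably carrying TOPFlash/GFP were plated at 2000/well in DMEM with 10% FBS and kept overnight at 37 °C. Compound was pin-transferred, then recombinant human Wnt-3a was added (200 ng/mL working stock). After 24 h at 37 °C, ONE-Glo luminescence was read after 30 min. IC50 is mean ± SE from three independent experiments.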

HEK293 [3] = assay: Growth inhibition of unstimulated HEK293 cells up to 100 uM after 72 hrs by CellTiter-Fluor assay; type: cell-based; conditions: human, hek293, 72 h
Procedure, shortened: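 Unstimulated HEK293 cells were plated at 3.5×10^5/well and grown for 24 h, then incubated with compound for 72 h. Viability was read with CellTiter-Fluor.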

HEK293 [4] = assay: Inhibition of LiCl-activated Wnt/beta-catenin/Axin signaling (unknown origin) expressed in HEK293 cells assessed as degradation of beta-catenin by measuring decrease in beta-catenin protein expression after 24 hrs by Western blot method; type: cell-based; conditions: Homo sapiens
Procedure, shortened: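 HEK293 cells were treated with compound in the presence of lithium chloride for 24 h. Lysis buffer contained 10 mM HEPES, 100 μM EDTA, 10 mM KCl, 0.5% NP40 and inhibitors. Protein was quantified by BCA, resolved on 10% SDS-PAGE, and immunoblotted for β-catenin.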

HEK293 [5] = assay: Inhibition of 25 to 50 mM LiCl activated Wnt/beta-catenin signaling (unknown origin) expressed in HEK293 cells harboring TCF/LEF-responsive luciferase at 0.1 uM preincubated with cells followed by LiCl addition and measured after 24 hrs by luciferase reporter gene assay; type: cell-based; conditions: Homo sapiens
HEK293 [6] = assay: Inhibition of Wnt (unknown origin)/FLAG-tagged human beta-catenin signaling expressed in HEK293 cells harboring TCF/LEF-responsive luciferase at 100 nM measured after 24 hrs by luciferase reporter gene assay; type: cell-based
Procedure, shortened: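 HEK293 cells were transfected for 16 h with TOPFlash or FOPFlash, Renilla, and pcDNA3 wild-type or S33Y β-catenin. Compound was then added for a further 24 h. Firefly/Renilla dual-luciferase ratio was the read-out.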

HEK293 [7] = assay: Inhibition of Wnt/beta-catenin signaling (unknown origin) expressed in HEK293 cells assessed as increase in GSK3beta binding to beta-catenin after 12 hrs by immunoprecipitation method; type: cell-based; conditions: Homo sapiens
HEK293 [8] = assay: Inhibition of Wnt/beta-catenin signaling (unknown origin) expressed in Axin1 knock down HEK293 cells harboring TCF/LEF-responsive luciferase assessed as luminescence at 20 nM measured after 24 hrs by luciferase reporter gene assay relative to control; type: cell-based; parameters: scale not given: the % may be the effect or the level left; conditions: Homo sapiens
Procedure, shortened: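 HEK293 cells were transfected with siRNA against GSK3β, Axin or CK1α using RNAiMAX for 36 h. Cells were then treated with or without compound at 20 nM for 24 h, and TCF/LEF luciferase reporter activity was read.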

[9] = target: Casein kinase I isoform alpha (Homo sapiens) (UniProt P48729); assay: Binding affinity to CK1alpha (unknown origin) by SPR analysis
Sequence of Casein kinase I isoform alpha (Homo sapiens) (P48729 2-337 limits assumed): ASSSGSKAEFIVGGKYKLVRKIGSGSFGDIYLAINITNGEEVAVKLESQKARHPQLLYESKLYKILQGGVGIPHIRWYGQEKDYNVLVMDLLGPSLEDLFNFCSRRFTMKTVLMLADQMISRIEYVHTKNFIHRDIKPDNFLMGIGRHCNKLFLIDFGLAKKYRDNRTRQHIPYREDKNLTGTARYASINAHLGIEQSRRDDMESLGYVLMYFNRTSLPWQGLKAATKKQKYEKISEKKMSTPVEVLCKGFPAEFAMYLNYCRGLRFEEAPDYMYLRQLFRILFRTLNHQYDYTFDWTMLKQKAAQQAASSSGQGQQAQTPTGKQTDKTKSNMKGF

Axin-1 (Homo sapiens) = Axin-1 (Homo sapiens) (UniProt O15169); assay: Stabilization of Axin1 in human HuH7 cells assessed as decrease in lipid accumulation at 5 uM after 36 hrs by nile red staining based fluorescence microscopic method; type: cell-based
Sequence of Axin-1 (Homo sapiens) (O15169 whole entry): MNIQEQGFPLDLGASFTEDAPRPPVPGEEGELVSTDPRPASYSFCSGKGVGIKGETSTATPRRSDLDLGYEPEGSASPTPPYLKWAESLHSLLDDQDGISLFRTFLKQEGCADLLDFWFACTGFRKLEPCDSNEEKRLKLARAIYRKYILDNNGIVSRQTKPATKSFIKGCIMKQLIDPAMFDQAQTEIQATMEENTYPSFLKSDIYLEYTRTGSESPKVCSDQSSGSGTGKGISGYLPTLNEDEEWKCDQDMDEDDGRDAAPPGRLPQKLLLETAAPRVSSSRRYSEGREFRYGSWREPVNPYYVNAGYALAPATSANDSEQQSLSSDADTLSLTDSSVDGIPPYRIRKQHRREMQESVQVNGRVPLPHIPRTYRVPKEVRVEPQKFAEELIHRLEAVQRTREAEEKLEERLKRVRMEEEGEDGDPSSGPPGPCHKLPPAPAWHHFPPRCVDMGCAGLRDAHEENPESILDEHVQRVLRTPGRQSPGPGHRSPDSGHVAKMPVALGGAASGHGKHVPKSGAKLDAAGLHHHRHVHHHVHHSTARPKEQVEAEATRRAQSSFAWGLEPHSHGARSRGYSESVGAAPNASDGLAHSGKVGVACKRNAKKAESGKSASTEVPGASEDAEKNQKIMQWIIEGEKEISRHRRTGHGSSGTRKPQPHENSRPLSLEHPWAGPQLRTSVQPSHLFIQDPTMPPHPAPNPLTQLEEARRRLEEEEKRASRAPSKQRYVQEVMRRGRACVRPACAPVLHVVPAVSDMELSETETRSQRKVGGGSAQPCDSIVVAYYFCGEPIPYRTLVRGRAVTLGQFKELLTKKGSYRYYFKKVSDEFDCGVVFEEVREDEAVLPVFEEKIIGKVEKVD
Procedure, shortened: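 Huh7 cells on collagen I-coated coverslips were treated with 5 μM compound for 36 h, then with 200 μM sodium oleate for a further 12–16 h. Cells were stained with 1 μM Nile red in HBSS for 10 min at 37 °C in the dark and imaged by fluorescence microscopy at 552/636 nm.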

Mus musculus [10] = species on record: Mus musculus; assay: Inhibition of Wnt/beta-catenin/Axin signaling in mouse hepatocytes assessed as decrease in ACAA1A mRNA level at 5 uM by qPCR analysis; type: cell-based
Procedure, shortened: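 Normal mouse hepatocytes were treated with 5 μM compound, and lipogenic and gluconeogenic gene mRNA was measured by qPCR; mean ± S.D. of triplicates.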

[11] = Half life in mouse at 10 mg/kg, po or 10 mg/kg, iv administered as single dose by LC-MS analysis; type: ADME, organism-based; conditions: in vivo
Procedure, shortened: (§2)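 Compound was dissolved at 1 mg/ml in 10% Kolliphor EL and 10% polyethylene glycol in saline. Ten mice were split into intravenous and oral groups and given a single 10 mg/kg dose. Tail-vein blood was sampled at several time points and analysed by LC/MS/MS.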

[12] = Cmax in mouse at 10 mg/kg, po administered as single dose by LC-MS analysis; type: ADME, organism-based; parameters: dose 10 mg/kg, route oral; conditions: in vivo; procedure, shortened: as §2
Mus musculus [13] = assay: Antidiabetic activity in high fat diet fed C57BL/6J mouse assessed as improvement in glucose tolerance at 40 mg/kg, ip administered every 2 days for 11 weeks followed by glucose-challenge and measured up to 120 mins by IPGTT; type: functional, organism-based
Procedure, shortened: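 Male mice, 8 weeks old, fed a 45% kcal fat diet for 6 weeks, then dosed i.p. every 2 days in corn oil vehicle alongside the continued diet. IPGTT was done before and at the end of treatment: 6–8 h fast, then glucose 2 g/kg i.p. in saline. Tail-vein blood glucose was read by glucometer over time, and AUC was derived; mean ± SEM, n = 5 per group.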

Mus musculus [14] = assay: Decrease in hepatic CycD1 mRNA level in high fat diet fed C57BL/6J mouse at 40 mg/kg, ip administered every 2 days for 11 weeks by qPCR analysis; type: functional, organism-based; procedure, shortened: as §1
Mus musculus [15] = assay: Decrease in hepatic FGF21 mRNA level in high fat diet fed C57BL/6J mouse at 40 mg/kg, ip administered every 2 days for 11 weeks by qPCR analysis; type: functional, organism-based; procedure, shortened: as §1
Mus musculus [16] = assay: Decrease in hepatic FASN mRNA level in high fat diet fed C57BL/6J mouse at 40 mg/kg, ip administered every 2 days for 11 weeks by qPCR analysis; type: functional, organism-based; procedure, shortened: as §1
Mus musculus [17] = assay: Decrease in hepatic ACAT2 mRNA level in high fat diet fed C57BL/6J mouse at 40 mg/kg, ip administered every 2 days for 11 weeks by qPCR analysis; type: functional, organism-based; procedure, shortened: as §1
Mus musculus [18] = assay: Effect on hepatic SREBP1 mRNA level in normal chow diet fed C57BL/6J mouse at 40 mg/kg, ip administered every 2 days for 11 weeks by qPCR analysis; type: ADME, organism-based; conditions: in vivo
Procedure, shortened: (§3)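 Male mice, 8 weeks old, kept on normal chow throughout and dosed i.p. every 2 days in corn oil vehicle for 11 weeks. Body weight gain, liver/body weight ratio, and liver mRNA of the indicated genes were measured at sacrifice; mean ± SEM, n = 5 per group where stated.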

Mus musculus [19] = assay: Effect on hepatic ACC1 mRNA level in normal chow diet fed C57BL/6J mouse at 40 mg/kg, ip administered every 2 days for 11 weeks by qPCR analysis; type: ADME, organism-based; conditions: in vivo; procedure, shortened: as §3
Mus musculus [20] = assay: Effect on liver weight adjusted by body weight gain in normal chow diet fed C57BL/6J mouse at 40 mg/kg, ip administered every 2 days for 11 weeks; type: ADME, organism-based; conditions: in vivo; procedure, shortened: as §3
[21] = Toxicity in high fat diet fed C57BL/6J mouse assessed as serum total bilirubin level at 40 mg/kg, ip administered every 2 days for 11 weeks (reference value: 0.2 mg/dl); type: organism-based; conditions: in vivo

IC50 [2]: 4.1 nM
Activity [9]: inactive
Activity (Axin-1 (Homo sapiens)): Active
half-life [11]: 2.8 to 3.3 h
Cmax [12]: 2200 ng/mL
Structure (SMILES): Cc1ccccc1-n1nnc(C(=O)Nc2ccc3ccccc3n2)c1C
Activity (Mus musculus [1]): Active
growth inhibition (GI) (HEK293 [3]): Non-Toxic
inhibition (HEK293 [4]): Active
inhibition (HEK293 [5]): Active
inhibition (HEK293 [6]): Active
inhibition (HEK293 [7]): Active
Activity (HEK293 [8]): 41%
inhibition (Mus musculus [10]): Active
Activity (Mus musculus [13]): Active
Activity (Mus musculus [14]): Active
Activity (Mus musculus [15]): Active
Activity (Mus musculus [16]): Active
Activity (Mus musculus [17]): Active
Activity (Mus musculus [18]): Non-Toxic
Activity (Mus musculus [19]): Non-Toxic
Activity (Mus musculus [20]): Non-Toxic
Activity [21]: 0.2 mg/dL
